Experiments:
DU-145 = test: Cytotoxicity against human DU145 cells after 48 hrs by SRB assay; format: functional, cell-based; conditions: Homo sapiens, DU-145, 48 h; read-out: LC50 (the source's name)
In short: (§1)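 Cells grown in RPMI 1640 with 10% FBS and penicillin/streptomycin at 37 °C and 5% CO₂, trypsinized, then seeded at 5 × 10³/well. After 18 h drug-free attachment, samples in DMSO/EtOH/PBS (0.5:0.5:99) were added for 48 h continuous exposure. Cells were fixed with cold TCA (1 h, 4 °C) and stained with SRB (10 min). Tris-solubilized stain read at 490 nm. Triplicate wells, mean ± SD; GI₅₀ derived.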

LNCaP = test: Cytotoxicity against human LNcaP cells after 48 hrs by SRB assay; format: functional; conditions: for CC50: read-out: LC50 (the source's name); in short: as §1
[1] = Cytotoxicity against human IGROV cells after 48 hrs by SRB assay; format: functional; conditions: for CC50: read-out: LC50 (the source's name); in short: as §1
[2] = Cytotoxicity against human IGROV-ET cells after 48 hrs by SRB assay; format: functional; conditions: for CC50: read-out: LC50 (the source's name); for GI50: read-out: GI50; in short: as §1
SK-BR-3 = test: Cytotoxicity against human SKBR3 cells after 48 hrs by SRB assay; format: functional; conditions: SK-BR-3, 48 h; for CC50: read-out: LC50 (the source's name); in short: as §1
SK-MEL-28 = test: Cytotoxicity against human SK-MEL-28 cells after 48 hrs by SRB assay; format: functional, cell-based; conditions: Homo sapiens, SK-MEL-28, 48 h; for CC50: read-out: LC50 (the source's name); in short: as §1
A549 = test: Cytotoxicity against human A549 cells after 48 hrs by SRB assay; format: functional, cell-based; conditions: Homo sapiens, A549, 48 h; in short: as §1
K562 = test: Cytotoxicity against human K562 cells after 48 hrs by SRB assay; format: functional; conditions: K562, 48 h; for CC50: read-out: LC50 (the source's name); in short: as §1
PANC-1 = test: Cytotoxicity against human PANC1 cells after 48 hrs by SRB assay; format: functional; conditions: PANC-1, 48 h; for CC50: read-out: LC50 (the source's name); in short: as §1
HT-29 = test: Cytotoxicity against human HT29 cells after 48 hrs by SRB assay; format: functional, cell-based; conditions: Homo sapiens, HT-29, 48 h; for CC50: read-out: LC50 (the source's name); in short: as §1
LoVo [3] = test: Cytotoxicity against human LoVo cells after 48 hrs by SRB assay; format: functional; conditions: for CC50: read-out: LC50 (the source's name)
LoVo [4] = test: Cytotoxicity against human doxorubicin resistant LoVo cells after 48 hrs by SRB assay; format: functional; conditions: for CC50: read-out: LC50 (the source's name); in short: as §1
HeLa = test: Cytotoxicity against human HeLa cells after 48 hrs by SRB assay; format: functional; conditions: read-out: LC50 (the source's name); in short: as §1
[5] = Cytotoxicity against human HeLa-APL cells after 48 hrs by SRB assay; format: functional; in short: as §1

Row | Compound | CC50 (DU-145) [nM] | CC50 (LNCaP) [nM] | GI50 ([1]; read-out: GI50) [nM] | CC50 [1] [nM] | CC50 [2] [nM] | CC50 (SK-BR-3) [nM] | CC50 (SK-MEL-28) [nM] | LC50 (A549) [nM] | GI50 (K562) [nM] | TGI (K562) [nM] | CC50 (K562) [nM] | CC50 (PANC-1) [nM] | CC50 (HT-29) [nM] | TGI (LoVo [3]) [nM] | CC50 (LoVo [3]) [nM] | GI50 (LoVo [4]) [nM] | TGI (LoVo [4]) [nM] | CC50 (LoVo [4]) [nM] | CC50 (HeLa) [nM] | LC50 (concentration giving 50% net cell kill) [5] [nM] | also measured
1 | C/C=C1\NC(=O)[C@H](Cc2ccccc2)NC(=O)[C@@H](C(C)C)NC(=O)[C@@H]([C@H](C)CC)NC(=O)[C@H](NC(=O)[C@H](NC(=O)[C@H](CCCN)NC(=O)[C@H]2CCCN2C(=O)[C@H](NC(=O)[C@@H](NC(=O)[C@@H]2CCCN2C(=O)[C@H](NC(=O)CCCC(C)C)C(C)C)C(C)C)C(C)C)[C@H](C)CC)[C@H](C)OC(=O)[C@H](C(C)C)NC1=O | 1430 | 982 | 4520 | 585 | 920 | 302 | 1670 | 4690 | 1480 | 1690 | 1920 | 2280 | 4310 | 4050 | 3380 | 2860 | 2330 | 396 | 967 | 934 | GI50 [1]: 280 nM; TGI (SK-MEL-28): 2330 nM; GI50 (SK-MEL-28; read-out: GI50): 2440 nM; TGI (A549): 1530 nM; GI50 (A549; read-out: GI50): 1610 nM; GI50 (PANC-1): 5140 nM; TGI (PANC-1): 4520 nM; GI50 (HT-29): 4630 nM; TGI (HT-29): 4480 nM; GI50 (LoVo [3]): 4660 nM
2 | C/C=C1\NC(=O)[C@H](Cc2ccccc2)NC(=O)[C@@H](C(C)C)NC(=O)[C@@H]([C@H](C)CC)NC(=O)[C@H](NC(=O)[C@H](NC(=O)[C@H](CCCN)NC(=O)[C@H]2CCCN2C(=O)[C@H](NC(=O)[C@@H](NC(=O)[C@H](NC(=O)[C@H](NC(=O)CCCC(C)C)C(C)C)[C@@H](C)O)C(C)C)C(C)C)[C@H](C)CC)[C@H](C)OC(=O)[C@H](C(C)C)NC1=O | 1460 | 1490 | – | 791 | 1050 | 1140 | 1620 | 1810 | 1930 | 1930 | 1930 | 1770 | 4710 | 8960 | 4750 | – | – | 22300 | 1920 | 1800 | –
3 | C/C=C1\NC(=O)[C@H](Cc2ccccc2)NC(=O)[C@@H](C(C)C)NC(=O)[C@@H]([C@H](C)CC)NC(=O)[C@H](NC(=O)[C@H](NC(=O)[C@H](CCCN)NC(=O)[C@H]2CCCN2C(=O)[C@H](NC(=O)[C@H](CCC(=O)O)NC(=O)[C@@H](NC(=O)[C@H](NC(=O)CCCC(C)C)C(C)C)[C@@H](C)O)C(C)C)[C@H](C)CC)[C@H](C)OC(=O)[C@H](C(C)C)NC1=O | 1660 | 1370 | – | 842 | 632 | 1040 | 1820 | 1790 | – | – | 1890 | 2270 | 2330 | – | 3860 | – | – | 3670 | 1350 | 1420 | –
4 | C/C=C1\NC(=O)[C@H](Cc2ccccc2)NC(=O)[C@@H](C(C)C)NC(=O)[C@@H]([C@H](C)CC)NC(=O)[C@H](NC(=O)[C@H](NC(=O)[C@H](CCCN)NC(=O)[C@H]2CCCN2C(=O)[C@H](NC(=O)[C@@H](NC(=O)[C@H](CCCN)NC(=O)[C@H](NC(=O)CCCC(C)C)C(C)C)C(C)C)C(C)C)[C@H](C)CC)[C@H](C)OC(=O)[C@H](C(C)C)NC1=O | 1400 | 1120 | 4700 | 576 | 957 | 296 | 1640 | 4620 | 1620 | 1890 | 2180 | 2240 | 446 | 4180 | 3330 | 2880 | 2700 | 484 | 951 | 9600 | GI50 (LNCaP): 675 nM; TGI (LNCaP): 2240 nM; GI50 [1]: 292 nM; GI50 (HT-29): 5900 nM; TGI (HT-29): 5140 nM; GI50 (LoVo [3]): 4940 nM
5 | C/C=C1\NC(=O)[C@H](Cc2ccccc2)NC(=O)[C@@H](C(C)C)NC(=O)[C@@H]([C@H](C)CC)NC(=O)[C@H](NC(=O)[C@H](NC(=O)[C@H](CCCN)NC(=O)[C@H]2CCCN2C(=O)[C@H](NC(=O)[C@@H](NC(=O)[C@@H](NC(=O)[C@H](NC(=O)CCCC(C)C)C(C)C)[C@@H](C)O)[C@@H](C)O)C(C)C)[C@H](C)CC)[C@H](C)OC(=O)[C@H](C(C)C)NC1=O | 1690 | 1400 | – | 859 | 644 | 1060 | 1860 | 1820 | – | – | 1930 | 2320 | 2370 | 3350 | 3770 | 2990 | 2900 | 2820 | 1380 | 1450 | TGI [2]: 1750 nM; GI50 [2]: 1910 nM; TGI (SK-BR-3): 2430 nM; GI50 (SK-BR-3; read-out: GI50): 2070 nM; GI50 (PANC-1): 5510 nM; TGI (PANC-1): 4560 nM; GI50 (HT-29): 11000 nM; TGI (HT-29): 8870 nM; GI50 (LoVo [3]): 2970 nM
6 | C/C=C1\NC(=O)[C@H](Cc2ccccc2)NC(=O)[C@@H](C(C)C)NC(=O)[C@@H]([C@H](C)CC)NC(=O)[C@H](NC(=O)[C@H](NC(=O)[C@H](CCCN)NC(=O)[C@H]2CCCN2C(=O)[C@H](NC(=O)[C@@H](NC(=O)[C@@H](NC(=O)[C@H](NC(=O)CCCC(C)C)C(C)C)[C@@H](C)O)C(C)C)C(C)C)[C@H](C)CC)[C@@H](C)OC(=O)[C@H](C(C)C)NC1=O | 10600 | 4920 | 73200 | 72400 | 2130 | 1690 | 1770 | 1920 | – | – | 4420 | 8900 | 3790 | – | 5540 | 6030 | 7370 | 4080 | 1910 | 2360 | GI50 (LNCaP): 19300 nM; TGI (LNCaP): 20300 nM; TGI [1]: 106000 nM; TGI [2]: 4480 nM; GI50 [2]: 3760 nM
